GPR7 antag: GPR7 receptor antagonists, primary screen, cell-based, fluorescence, single concentration | GPR7-expressing cells, fluorescence antagonist assay | 290,000 compounds, 1.1% hits | AID 1861, 2009 | Neuropeptides B/W receptor type 1 (Homo sapiens), P48145 | inhibition, % at 4.4 µM; in the data active = inhibition above about 16%, passing the limit was not always enough;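 note: cells stimulated with the agonist NPW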
Target sequence (P48145 whole entry, looked up): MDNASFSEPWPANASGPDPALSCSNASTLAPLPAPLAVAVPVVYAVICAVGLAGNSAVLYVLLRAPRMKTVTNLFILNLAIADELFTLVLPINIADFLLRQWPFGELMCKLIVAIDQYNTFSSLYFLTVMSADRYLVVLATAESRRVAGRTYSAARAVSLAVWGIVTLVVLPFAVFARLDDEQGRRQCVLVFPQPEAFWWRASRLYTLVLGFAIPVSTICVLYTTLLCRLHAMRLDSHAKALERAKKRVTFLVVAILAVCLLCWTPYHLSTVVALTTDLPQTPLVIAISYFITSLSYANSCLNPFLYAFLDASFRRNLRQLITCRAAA
TAAR1 agonist: human TAAR1 agonists, primary screen, Fluo-8 calcium fluorescence, CHO RD-HGA16 cells. 360,000 compounds, 0.99% hits. vehicle wells 0%, saturating PEA agonist 100%. activation, % at 3 µM. Trace amine-associated receptor 1 (Homo sapiens), Q96RJ0. AID 624467, 2012;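 active = activation above the mean activation of all test compounds in the run plus 3 SD, cut at about 38% in these data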
Target sequence (Q96RJ0 whole entry, looked up): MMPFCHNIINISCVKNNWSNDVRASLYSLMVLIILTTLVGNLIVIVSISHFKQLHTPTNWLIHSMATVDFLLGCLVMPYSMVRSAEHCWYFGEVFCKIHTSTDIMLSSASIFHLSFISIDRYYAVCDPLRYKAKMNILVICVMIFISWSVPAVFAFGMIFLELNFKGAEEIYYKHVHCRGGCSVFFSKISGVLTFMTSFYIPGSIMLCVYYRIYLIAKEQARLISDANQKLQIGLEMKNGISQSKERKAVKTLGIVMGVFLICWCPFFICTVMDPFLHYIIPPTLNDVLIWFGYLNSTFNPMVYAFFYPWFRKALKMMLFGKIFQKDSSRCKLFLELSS
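System: CHO-derived RD-HGA16 cells with stable Gα16 and human TAAR1 / Times: 17-24 h plating, Fluo-8 75 min 37 °C, 30 min RT / Technique: calcium-sensitive Fluo-8 signal, excitation 470-495, emission 515-575 nm / Measure: % activation relative to PEA EC100 response / Benchmarks: DMSO and PEA EC100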
OX1R antag-1: antagonists of human orexin 1 receptor (OX1R) | Orexin/Hypocretin receptor type 1 (Homo sapiens), O43613 | OX1R-expressing cells, FRET antagonist read-out | inhibition, % at 6.6 µM | 330,000 compounds, 1.8% hits; in the data active = inhibition mostly above about 38%, no sharp cut-off; inactive = mostly below about 40%
OX1R antag-2: OX1R (HCRTR1) antagonists, primary screen, fluorescence, CHO/OX1R cells, Fluo-8 calcium, orexin A; Orexin/Hypocretin receptor type 1 (Homo sapiens), O43613; Fluo-8 calcium fluorescence; 330,000 compounds, 0.43% hits; inhibition, % at 5 µM; AID 434989, 2010;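 active = inhibition above its plate's threshold, mean inhibition of all tested compounds on the plate plus 3 SD, cut at about 37% in these data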
CHO parental Ca: ATP-evoked calcium signal inhibitors, parental CHO, primary screen, counter-screen for OX1R antagonist project, cell-based, fluorescence, Fluo-8 calcium dye. 330,000 compounds, 0.63% hits. AID 463079, 2010. parental CHO-K1, ATP-induced calcium, Fluo-8 fluorescence. inhibition, % at 5.6 µM;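 active = inhibition above that plate's mean sample inhibition plus 3 SD, cut at about 26% in these data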
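material = parental CHO cells | also added = ATP as calcium-mobilizing challenge | dosing = single point at 5.6 µM | detection = intracellular calcium via Fluo-8 no-wash fluorescent dye | read-out = % inhibition | benchmarks = low control ATP plus DMSO, high control DMSO only | repeats = one well per compound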
TAAR1 antagonist: human TAAR1 antagonists, primary screen, Fluo-8 calcium fluorescence, CHO RD-HGA16 cells; Trace amine-associated receptor 1 (Homo sapiens), Q96RJ0; 360,000 compounds, 1.5% hits; inhibition, % at 3 µM; antagonist;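 active = inhibition above a per-plate cutoff, the mean inhibition of test compounds on that plate plus 3 SD, cut at about 49% in these data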
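System: CHO RD-HGA16 cells bearing hTAAR1. Reagent: EC80 β-phenethylamine stimulus. Schedule: seeding 17-24 h prior, 75-min 37 °C, 30-min RT dye loading. Signal: Fluo-8 intracellular calcium dye fluorescence, real-time kinetic reads. Read-out: % inhibition from peak post-agonist over basal fluorescence ratio. Benchmarks: vehicle wells and EC80 agonist wells. Replicates: n of 1.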
Large screens that a line does not name were inactive. An excerpt weighted towards active compounds, which were near 4.6% of everything screened.

CCOC(=O)[C@]12CCCC=C1N(Cc1ccc(Cl)cc1Cl)C(=O)[C@H](CC(=O)NCc1ccc(OC)c(OC)c1)C2	none (no result: GPR7 antag, OX1R antag-1, OX1R antag-2, CHO parental Ca)
COc1cc(OC)cc(C(=O)NCC(=O)OCC(=O)NCc2ccco2)c1	none (no result: GPR7 antag)
O=C(O)c1cccc(Nc2ccc([N+](=O)[O-])c3nonc23)c1	OX1R antag-1 34.0
Cc1nc(Cl)c(C(=O)NC(=O)Nc2cccc(C(F)(F)F)c2)c(C)c1[N+](=O)[O-]	TAAR1 agonist 42.3
O=C(Cn1ncc2ccccc21)N1CCN(c2cccc(C(F)(F)F)c2)CC1	TAAR1 agonist 44
COCCNC(=O)CNC(c1ccccc1)c1ccccc1	none (no result: TAAR1 agonist, TAAR1 antagonist)
O=C(NNC(=O)C1CC1)c1cc(Br)c(Br)s1	none (no result: GPR7 antag)
COC(=O)CCCn1cc(CN2CC(N3CCN(Cc4cccc(C)c4)CC3)CS2(=O)=O)nn1 (centres undefined)	none (no result: GPR7 antag, OX1R antag-1, OX1R antag-2, CHO parental Ca)
O=C(Nc1ccc2c(c1)OCO2)c1cnn2cccnc12	GPR7 antag 17
NC(=O)c1ccc(NCc2ccco2)c([N+](=O)[O-])c1	OX1R antag-1 128.4
N#CC1=C2CCCCC2(O)NC1=O (centres undefined)	none (no result: GPR7 antag, OX1R antag-1, OX1R antag-2, CHO parental Ca)
O=C(NCC(c1ccco1)N1CCCCC1)c1ccc(COc2ccc(Cl)cc2)cc1 (centres undefined)	none (no result: GPR7 antag, OX1R antag-1, OX1R antag-2, CHO parental Ca)
O=C(NCc1cccc(CNC(=O)C(=O)NCc2ccco2)c1)C(=O)NCc1ccco1	CHO parental Ca 33
O=C(CNC(=O)c1ccc(Cl)cc1)NC(CO)c1ccccc1 (centres undefined)	none
O=C(Nc1ccc(-c2nc3ccc(NC(=O)c4cccs4)cc3[nH]2)cc1)c1cccs1	TAAR1 antagonist 61
Cc1cc(C)n(-c2nc(Nc3ccccc3C)nc(-n3nc(C)cc3C)n2)n1	TAAR1 agonist 39.1, TAAR1 antagonist 87.5
O=C(Nc1nccs1)c1ccc(-c2ccc(Cl)cc2)o1	OX1R antag-1 49.4
C=CCn1c(-c2csc(-c3ccc(OC)c(OC)c3)n2)n[nH]c1=S	CHO parental Ca 72
O=C(CCCN1C(=O)NC2(CCCC2)C1=O)Nc1ccc(Cl)c(S(=O)(=O)N2CCOCC2)c1	none (no result: GPR7 antag, OX1R antag-1, OX1R antag-2, CHO parental Ca)
COc1ccc(N2CCN(C(=O)C3CCN(C(=O)c4ccc([N+](=O)[O-])cc4)CC3)CC2)cc1	OX1R antag-1 51
CCc1cc2cccc(C)c2nc1SCC(=O)c1ccc(NC(C)=O)cc1	OX1R antag-1 53
CCOC(=O)c1c(-c2ccc(C)o2)csc1NC(=O)CN1CCOCC1	none
O=C(CC1SC(N2CCCC2)=NC1=O)Nc1ccc(C(=O)NCCOc2ccccc2F)cc1 (centres undefined)	none (no result: GPR7 antag, OX1R antag-1, OX1R antag-2, CHO parental Ca)
COc1ccc(C)cc1NC(=O)COC(=O)c1c(C)nn(-c2ccccc2)c1C	OX1R antag-1 30 (no result: GPR7 antag)
COCCN1C(=O)/C(=C/c2ccc(N3CCCC3)cc2C)SC1=S	CHO parental Ca 31, TAAR1 antagonist 51
O=C(CNC(=O)c1ccco1)NCC(=O)OCC(=O)c1ccc(Cl)c([N+](=O)[O-])c1	none
O=C(CC[C@H]1O[C@@H](n2ccc(=O)[nH]c2=O)[C@H](O)[C@@H]1O)NCc1ccc2c(c1)OCO2	none (no result: GPR7 antag, OX1R antag-1, OX1R antag-2, CHO parental Ca)
CCCNC(=O)c1ccc(-c2nc3ccccc3s2)s1	OX1R antag-1 61.3
Cc1nc2ccccc2c2c1C(=O)NC2=O	OX1R antag-1 39 (no result: TAAR1 agonist, TAAR1 antagonist)
CSc1ccccc1NC(=O)CN(C)C(=O)C(C)SCc1nc2sc(C)c(C)c2c(=O)[nH]1 (centres undefined)	none (no result: GPR7 antag, OX1R antag-1, OX1R antag-2, CHO parental Ca)
CCOc1ccc(NC(=O)COc2ccc(C(=O)NCc3cccnc3)cc2OC)cc1	none (no result: GPR7 antag)
CN1c2ccsc2C(O)=C(C(=S)Nc2ccc(F)c(Cl)c2)S1(=O)=O	OX1R antag-1 50
CN(C)c1ccc2nsnc2c1[N+](=O)[O-]	OX1R antag-1 39
CC(=O)c1ccc(NC(=S)Nc2ccc(Br)c(Cl)c2)cc1	none
O=[N+]([O-])c1c(Nc2ccccn2)cc(Cl)c2nonc12	OX1R antag-1 45.0
CN(CC(=O)NCCc1ccc(S(N)(=O)=O)cc1)S(=O)(=O)c1cccc2nsnc12	OX1R antag-1 58.6
COc1ccc(C(=O)NNC(=O)c2cc3cc(OC)ccc3oc2=O)cc1	none
CCc1ccc(S(=O)(=O)NCc2csc(-c3ccccc3)n2)s1	none
CC(=O)Nc1cc(-c2ccc(N)nc2)cn2c(-c3cccc(C(F)(F)F)c3)cnc12	none (no result: GPR7 antag, OX1R antag-1, OX1R antag-2, CHO parental Ca)
O=C(O)Cc1sc(NC2CCCCC2)nc1-c1ccc(Cl)cc1	CHO parental Ca 33
COCCCn1c(SCC(=O)NC2CCCCC2)nnc1-c1ccco1	none
CCc1ccccc1NC(=O)CSc1nc2n[nH]c(C)c2c(=N)n1-c1cccc(OC)c1	OX1R antag-1 46
Cc1ccc(N2C(=O)CCC2=O)c(C)c1	none (no result: GPR7 antag)
Cn1cc(C(=O)Nc2ccc(F)c(Cl)c2)cn1	none
O=C(CCN1C(=O)/C(=C\c2ccccc2F)SC1=S)N1CCOCC1	none (no result: GPR7 antag, OX1R antag-1, OX1R antag-2, CHO parental Ca)
O=C1c2[nH]c3ccccc3c2CC1N1C(=O)c2ccccc2C1=O (centres undefined)	TAAR1 antagonist 52 (no result: GPR7 antag, OX1R antag-1, OX1R antag-2, CHO parental Ca)
Cc1cc(CSc2ccccc2C(=O)O)on1	none
Cc1ccc(C(=O)Nc2ccc(Oc3cccc(C(F)(F)F)c3)nc2)cc1	TAAR1 agonist 39.5
CC(=O)Nc1ccc(NC(=O)CSc2nnc3ccc(-c4cccnc4)nn23)cc1	OX1R antag-1 50 (no result: GPR7 antag)
CCOC(=O)c1c(-c2ccc(OC)cc2)nc2nonc2c1N	none
CCNC(=S)N1CCN(c2nc(-c3ccc(F)cc3)cs2)CC1	OX1R antag-2 48, CHO parental Ca 65
COc1ccc(CCN2CC(C(=O)N3CCCCCC3)CCC2=O)cc1 (centres undefined)	none
Clc1ccc(C(Cn2ccnc2)OCc2c(Cl)cccc2Cl)c(Cl)c1 (centres undefined)	CHO parental Ca 60, TAAR1 antagonist 51 (no result: GPR7 antag)
CCOC(=O)CCCNc1ccc([N+](=O)[O-])cc1[N+](=O)[O-]	OX1R antag-1 71
CCc1ccc(OCC(=O)Nc2ccc(-c3cc4ccccc4oc3=O)c(OC)c2)cc1	CHO parental Ca 40

Assay outcomes as filed in PubChem BioAssay.
